Test [1] is described as follows: Cell cycle arrest in human HeLaS3 cells assessed as accumulation at G2/M phase after 48 hrs using propidium iodide staining by flow cytometry (reference value: 16.21%). It is filed as functional, cell-based. The note with it: HeLa S3. In short, it runs like this:
(§1)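 HeLa S-3 cells incubated without (control) or with compound for 9, 24 or 48 h, then fixed and stained with propidium iodide. DNA content read by flow cytometry. Populations given as percent in sub-G1, G1, S and G2/M phases.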
Background: In flow cytometry, cells or beads pass a laser one at a time.

Test [2] can be described thus: Cell cycle arrest in human HeLaS3 cells assessed as accumulation at G2/M phase after 24 hrs using propidium iodide staining by flow cytometry (reference value: 16.21%). The test is classed as functional, cell-based. The conditions noted are these: HeLa S3. In short, it runs like this: as §1
The nature of test [3]: Cell cycle arrest in human HeLaS3 cells assessed as accumulation at G2/M phase after 9 hrs using propidium iodide staining by flow cytometry (reference value: 16.21%). It is filed as functional, cell-based. The note with it: HeLa S3. The essentials:
as §1

The nature of test [4]: Cell cycle arrest in human HeLaS3 cells assessed as accumulation at S phase after 48 hrs using propidium iodide staining by flow cytometry (reference value: 6.36%). The test is classed as functional, cell-based. The note with it: HeLa S3.
A short description of test [5]: Cell cycle arrest in human HeLaS3 cells assessed as accumulation at S phase after 24 hrs using propidium iodide staining by flow cytometry (reference value: 6.36%). The note with it: HeLa S3. It is filed as functional, cell-based.
The nature of test [6]: Cell cycle arrest in human HeLaS3 cells assessed as accumulation at S phase after 9 hrs using propidium iodide staining by flow cytometry (reference value: 6.36%). The test is classed as functional, cell-based. The note with it: HeLa S3.
The nature of test [7]: Cell cycle arrest in human HeLaS3 cells assessed as accumulation at G1 phase after 48 hrs using propidium iodide staining by flow cytometry (reference value: 75.29%). It is filed as functional, cell-based. The conditions noted are these: HeLa S3. In short, it runs like this:
as §1

Test [8] is described as follows: Cell cycle arrest in human HeLaS3 cells assessed as accumulation at G1 phase after 24 hrs using propidium iodide staining by flow cytometry (reference value: 75.29%). The conditions noted are these: HeLa S3. The test is classed as functional, cell-based. In short, it runs like this: as §1
A short description of test [9]: Cell cycle arrest in human HeLaS3 cells assessed as accumulation at G1 phase after 9 hrs using propidium iodide staining by flow cytometry (reference value: 75.29%). The test is classed as functional, cell-based. The conditions noted are these: HeLa S3. The essentials:
as §1

Test [10] is described as follows: Cell cycle arrest in human HeLaS3 cells assessed as accumulation at sub-G1 phase after 48 hrs using propidium iodide staining by flow cytometry (reference value: 2.41%). The test is classed as functional, cell-based. The note with it: HeLa S3. In short, it runs like this:
as §1

The nature of test [11]: Cell cycle arrest in human HeLaS3 cells assessed as accumulation at sub-G1 phase after 24 hrs using propidium iodide staining by flow cytometry (reference value: 2.41%). The conditions noted are these: HeLa S3. The test is classed as functional, cell-based. In short, it runs like this: as §1
Test [12] is described as follows: Cell cycle arrest in human HeLaS3 cells assessed as accumulation at sub-G1 phase after 9 hrs using propidium iodide staining by flow cytometry (reference value: 2.41%). The test is classed as functional, cell-based. The note with it: HeLa S3. In short, it runs like this: as §1
Test [13] has as its system HeLa S3. Put plainly: Induction of apoptosis in human HeLaS3 cells assessed as DNA fragmentation after 48 hrs agarose-gel electrophoresis. It is filed as functional, cell-based. In short, it runs like this: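 HeLa S-3 cells treated with compound for 48 h. Genomic DNA extracted and run on a 2% agarose gel beside a 100 bp ladder marker to detect DNA fragmentation.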

The subject of test [14] is HeLa S3. Put plainly: Induction of apoptosis in human HeLaS3 cells assessed as formation of chromatin condensation and fragmented nuclei after 48 hrs by Hoechst 33342 staining. The test is classed as functional, cell-based. The essentials:
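HeLa S-3 cells treated with compound for 48 h, then stained with Hoechst 33342. Nuclear chromatin examined by fluorescence microscopy for condensation and fragmented nuclei, with untreated cells as comparison.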

The nature of test [15]: Cytotoxicity against mouse Sarcoma 180 cells after 24 to 72 hrs by MTT assay. The test is classed as functional, cell-based. In short, it runs like this: (§2)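 MTT assay. IC50 taken as the drug concentration giving 50% inhibition of cell growth. Values are mean ± S.D. of four independent experiments, each run in triplicate.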
Background: Tetrazolium dyes change colour on reduction, which living cells bring about.

Another test has as its system HEK-293T. Put plainly: Cytotoxicity against human 293T cells after 24 to 72 hrs by MTT assay. It is filed as cell-based. In short, it runs like this:
as §2

Test [16] can be described thus: Cytotoxicity against human HeLaS3 cells after 24 to 72 hrs by MTT assay. It is filed as functional, cell-based. The note with it: HeLa S3. In short, it runs like this:
as §2

By IC50 is commonly meant the concentration needed to halve the response being measured. A low value points to greater potency.

The source made the active and inactive calls. No cut-off for these calls is given here.

`O=C(Nc1cc(Cl)cc2c1[nH]c1cnc(NCc3ccccc3)cc12)c1ccccc1`: the Activity was 55.3% in test [1]; 40.1% in [2]; 49.1% in [3]; 11.1% in test [4]; 12.7% in test [5]; 10.4% in test [6]. Further, the Activity is 11.7% in test [7]; 32.4% in test [8]; 33.9% in [9]; 22% in test [10]; 14.8% in test [11]; 6.59% in test [12]. Further, the outcome in the test on HeLa S3 [13] and in the test on HeLa S3 [14] was Active. In addition, the figures for the 50% inhibitory concentration (IC50) (in [15]; in the test on HEK-293T; in test [16]) were 2800 nM, 4800 nM and 4600 nM, respectively.

With `Clc1ccc2[nH]c3cnc(NCc4ccccc4)cc3c2c1`, the Activity in test [1] was found to be 49%; in [2] it was 69.5%; in [3], 46.9%; in test [4], 11.3%; in [5], 7.74%; in test [6], 10.9%. For the same compound, the Activity in test [7] came to 18.2%; in [8], 8.2%; in test [9], 33%; in test [10], 21.4%; in test [11] it was 14.6%; in [12], 9.14%. Also, the outcome in the test on HeLa S3 [13] and in the test on HeLa S3 [14] was Active. The IC50 came to 1800 nM in test [15] and 2800 nM in test [16].
